The source made the active and inactive calls. The rule behind the calls is not given here. Peptide text beside a SMILES is read from it. * marks the point of attachment. OBn = c1ccc(CO*)cc1
Tests used:
[1] = test system: H22; experiment: Antiproliferative activity against mouse H22 cells after 48 hrs by MTT assay; format: functional, cell-based; conditions: H22, 48 h
[2] = test system: Mus musculus; experiment: Acute toxicity in ICR mouse assessed as apparent changes in any organ at 500 mg/kg, ip administered qd for 7 days; format: organism-based; set-up: dose 500 mg/kg, route intraperitoneal; conditions: in vivo, 168 h
[3] = test system: CCRF S-180; experiment: Antitumor activity against mouse S180 cells xenografted in ICR mouse assessed as tumor growth inhibition at 0.089 umol/kg, ip qd administered 1 day after tumor inoculation for 7 days; format: functional; conditions: CCRF S-180, ip, read-out: GI
Outline: (§1)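 Male ICR mice 10–12 weeks; S180 from ascites serially transplanted weekly; 1×10^7 viable cells in 0.2 ml NS implanted s.c. at right oxter; 24 h later randomized (10 per group); daily i.p. 8.9, 0.89 or 0.089 µmol/kg/day in 0.2 ml NS, 7 days; NS and cytarabine controls; sacrificed 24 h after last dose; inhibition % = [1−(Tw/Cw)]×100.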

[4] = test system: Mus musculus; experiment: Toxicity in ICR mouse xenografted with mouse S180 cells assessed as effect on brain weight at 8.9 umol/kg; format: organism-based, CCRF S-180; conditions: in vivo
Outline: (§2)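 S180-bearing male ICR mice (10–12 weeks; 1×10^7 cells s.c. right oxter; 12 per group), daily i.p. 8.9 µmol/kg for seven days starting 24 h after implantation; NS, cytarabine and doxorubicin controls; liver, brain, kidney weights, spleen index and body-weight gain recorded.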

[5] = test system: Mus musculus; experiment: Acute toxicity in ICR mouse assessed as supination at 500 mg/kg, ip administered qd for 7 days; format: organism-based; set-up: dose 500 mg/kg, route intraperitoneal; conditions: in vivo, 168 h
[6] = test system: CCRF S-180; experiment: Antitumor activity against mouse S180 cells xenografted in ICR mouse assessed as tumor growth inhibition at 8.9 umol/kg, ip administered 1 day after tumor inoculation qd for 7 days; format: functional; conditions: CCRF S-180, ip, read-out: GI; outline: as §1
[7] = test system: Mus musculus; experiment: Acute toxicity in ICR mouse assessed as tremors at 500 mg/kg, ip administered qd for 7 days; format: organism-based; set-up: dose 500 mg/kg, route intraperitoneal; conditions: in vivo, 168 h
[8] = Acute toxicity in ip dosed ICR mouse assessed as lethal dose; format: organism-based; conditions: in vivo
Outline: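 Male ICR mice, 24 weeks old, got a single i.p. injection of 500 mg/kg in 0.2 ml NS (normal saline). They were watched for 7 days for neurotoxic behaviour (tremor, twitch, jumping, tetanus, supination) and for death.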

[9] = test system: Mus musculus; experiment: Toxicity in ICR mouse xenografted with mouse S180 cells assessed as increase in spleen index at 8.9 umol/kg; format: organism-based, CCRF S-180; conditions: in vivo; outline: as §2
[10] = test system: CCRF S-180; experiment: Antitumor activity against mouse S180 cells xenografted in ICR mouse assessed as tumor growth inhibition at 0.89 umol/kg, ip administered 1 day after tumor inoculation qd for 7 days; format: functional; conditions: CCRF S-180, ip, read-out: GI; outline: as §1
[11] = test system: B16; experiment: Antiproliferative activity against mouse B16 cells after 48 hrs by MTT assay; format: functional, cell-based; conditions: B16, 48 h
[12] = test system: Mus musculus; experiment: Toxicity in ICR mouse xenografted with mouse S180 cells assessed as effect on liver weight at 8.9 umol/kg; format: organism-based, CCRF S-180; conditions: in vivo; outline: as §2
[13] = test system: Mus musculus; experiment: Toxicity in ICR mouse xenografted with mouse S180 cells assessed as increase in body weight at 8.9 umol/kg; format: organism-based, CCRF S-180; conditions: in vivo; outline: as §2
[14] = test system: Mus musculus; experiment: Acute toxicity in ICR mouse assessed as mortality at 500 mg/kg, ip administered qd for 7 days; format: organism-based; set-up: dose 500 mg/kg, route intraperitoneal; conditions: in vivo, 168 h
[15] = test system: Nucleic Acid; experiment: Binding affinity to calf thymus DNA assessed as increase in DNA viscosity at compound to DNA ratio of 0.36; format: nucleic-acid assay; conditions: Bos taurus
Outline: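 Relative viscosity of CT DNA solutions measured at compound/CT DNA ratios 0–0.36.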

[16] = test system: Nucleic Acid; experiment: Binding affinity to double strand calf thymus DNA assessed as melting temperature; format: nucleic-acid assay; conditions: Bos taurus
Outline: (§3)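 CT DNA in PBS pH 7.4, alone or with compound; temperature raised 1 °C/min with absorbance at 279 nm; Tm taken as temperature giving 50% absorbance increase.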

[17] = test system: Nucleic Acid; experiment: Binding affinity to double stranded calf thymus DNA assessed as change in melting temperature per minute; format: nucleic-acid assay; conditions: Bos taurus; outline: as §3
[18] = test system: Mus musculus; experiment: Acute toxicity in ICR mouse assessed as jumping at 500 mg/kg, ip administered qd for 7 days; format: organism-based; set-up: dose 500 mg/kg, route intraperitoneal; conditions: in vivo, 168 h
[19] = test system: K562; experiment: Antiproliferative activity against human K562 cells after 48 hrs by MTT assay; format: functional, cell-based; conditions: K562, 48 h
[20] = test system: Mus musculus; experiment: Acute toxicity in ICR mouse assessed as tetanus at 500 mg/kg, ip administered qd for 7 days; format: organism-based; set-up: dose 500 mg/kg, route intraperitoneal; conditions: in vivo, 168 h
[21] = test system: Mus musculus; experiment: Toxicity in ICR mouse xenografted with mouse S180 cells assessed as effect on kidney weight at 8.9 umol/kg; format: organism-based, CCRF S-180; conditions: in vivo; outline: as §2
[22] = test system: HepG2; experiment: Antiproliferative activity against human HepG2 cells after 48 hrs by MTT assay; format: functional, cell-based; conditions: HepG2, 48 h
[23] = test system: CCRF S-180; experiment: Antiproliferative activity against mouse S180 cells after 48 hrs by MTT assay; format: functional, cell-based; conditions: CCRF S-180, 48 h
[24] = test system: Mus musculus; experiment: Acute toxicity in ICR mouse assessed as twitch at 500 mg/kg, ip administered qd for 7 days; format: organism-based; set-up: dose 500 mg/kg, route intraperitoneal; conditions: in vivo, 168 h
[25] = test system: Mus musculus; experiment: Toxicity in ICR mouse xenografted with mouse S180 cells assessed as effect on brain weight at 2 umol/kg; format: organism-based, CCRF S-180; conditions: in vivo
[26] = test system: Mus musculus; experiment: Toxicity in ICR mouse xenografted with mouse S180 cells assessed as increase in spleen index at 2 umol/kg; format: organism-based, CCRF S-180; conditions: in vivo
[27] = test system: Mus musculus; experiment: Toxicity in ICR mouse xenografted with mouse S180 cells assessed as increase in body weight at 2 umol/kg; format: organism-based, CCRF S-180; conditions: in vivo
[28] = test system: Mus musculus; experiment: Toxicity in ICR mouse xenografted with mouse S180 cells assessed as effect on liver weight at 2 umol/kg; format: organism-based, CCRF S-180; conditions: in vivo
[29] = test system: Mus musculus; experiment: Toxicity in ICR mouse xenografted with mouse S180 cells assessed as effect on kidney weight at 2 umol/kg; format: organism-based, CCRF S-180; conditions: in vivo

SMILES | IC50 [1] [µM] | Activity [2] | Activity [4] [g] | Activity [5] | inhibition in vivo at 8.9 µmol/kg [6] [%] | Activity [7] | LD50 [8] [mg/kg] | Activity [9] | IC50 [11] [µM] | Activity [12] [g] | Activity [13] [g] | Activity [14] | Activity [18] | IC50 [19] [µM] | Activity [20] | Activity [21] [g] | IC50 [22] [µM] | IC50 [23] [µM] | Activity [24] | other results
CC(C)[C@H](NC(=O)[C@H](Cc1c[nH]c2ccccc12)NC(=O)[C@@H](N)Cc1c[nH]c2ccccc12)C(=O)OCc1ccccc1 (H-Trp-Trp-Val-OBn) | 9.97 | Non-toxic | 0.27 | Non-toxic | 79.5 | Non-toxic | > 500 | 7.97 | 11.2 | 1.89 | 9.97 | Non-toxic | Non-toxic | 8.27 | Non-toxic | 0.15 | 9.49 | 8.14 | Non-toxic | inhibition in vivo at 0.089 µmol/kg [3]: 41.7%; inhibition in vivo at 0.89 µmol/kg [10]: 70.2%; Activity [15]: Active; Tm [16]: 22 °C; ΔTm [17]: 1 °C
NC(=O)C[C@H](NC(=O)[C@H](Cc1c[nH]c2ccccc12)NC(=O)[C@@H](N)Cc1c[nH]c2ccccc12)C(=O)OCc1ccccc1 (H-Trp-Trp-Asn-OBn) | 18.7 | Non-toxic | 0.27 | Non-toxic | 50.6 | Non-toxic | > 500 | 7.81 | 21.3 | 1.82 | 9.96 | Non-toxic | Non-toxic | 16.3 | Non-toxic | 0.16 | 17.9 | 15.5 | Non-toxic | 
COc1cccc2c1C(=O)c1c(O)c3c(c(O)c1C2=O)C[C@@](O)(C(=O)CO)C[C@@H]3O[C@H]1C[C@H](N)[C@H](O)[C@H](C)O1 [DOXORUBICIN] | 36.5 |  |  |  | 48.2 |  |  |  | 21.5 |  |  |  |  | 17.2 |  |  | 17.5 | 29.2 |  | Activity [25]: 0.25 g; Activity [26]: 7.31; Activity [27]: 6.12 g; Activity [28]: 1.61 g; Activity [29]: 0.15 g

Source: ChEMBL document CHEMBL1806449, “A class of Trp-Trp-AA-OBzl: Synthesis, in vitro anti-proliferation/in vivo anti-tumor evaluation, intercalation-mechanism investigation and 3D QSAR analysis” (Eur J Med Chem, 2011)
